{
  "source": "ChEMBL document CHEMBL1153844",
  "about": "“Synthesis, crystal structure and anti-inflammatory properties of curcumin analogues” (2009)",
  "key": {"J774.A1 [1]": {"tested_on": "J774.A1", "experiment": "Antiinflammatory activity in mouse J774A1 cells assessed as inhibition of LPS-induced TNFalpha production at 10 uM preincubated for 3 hrs before LPS challenge measured after 21 hrs by ELISA", "format": "functional, cell-based", "procedure,_shortened": "(§1)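 J774A.1 mouse macrophage-like cells were plated overnight in DMEM with 10% FBS and penicillin/streptomycin at 1.2 × 10⁶/plate, 37 °C, 5% CO₂. They were pretreated 3 h with compound or vehicle, then given LPS for 21 h. TNF-α or IL-6 in the medium was measured by ELISA and normalized to total protein of the lysed cell pellet. Values are percent of LPS control, from three independent experiments (mean ± S.E.).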"}, "J774.A1 [2]": {"tested_on": "J774.A1", "experiment": "Antiinflammatory activity in mouse J774A1 cells assessed as inhibition of LPS-induced IL6 production at 10 uM preincubated for 3 hrs before LPS challenge measured after 21 hrs by ELISA", "format": "functional, cell-based", "procedure,_shortened": "as §1"}, "J774.A1 [3]": {"tested_on": "J774.A1", "experiment": "Enhancement of LPS-induced TNFalpha production in mouse J774A1 cells at 10 uM preincubated for 3 hrs before LPS challenge measured after 21 hrs by ELISA", "format": "functional, cell-based", "procedure,_shortened": "as §1"}, "J774.A1 [4]": {"tested_on": "J774.A1", "experiment": "Enhancement of LPS-induced IL6 production in mouse J774A1 cells at 10 uM preincubated for 3 hrs before LPS challenge measured after 21 hrs by ELISA", "format": "functional, cell-based", "procedure,_shortened": "as §1"}, "J774.A1 [5]": {"tested_on": "J774.A1", "experiment": "Antiinflammatory activity in mouse J774A1 cells assessed as inhibition of LPS-induced TNFalpha production at 10 uM preincubated for 3 hrs before LPS challenge measured after 21 hrs by ELISA relative to control", "format": "functional", "procedure,_shortened": "as §1"}, "J774.A1 [6]": {"tested_on": "J774.A1", "experiment": "Antiinflammatory activity in mouse J774A1 cells assessed as inhibition of LPS-induced IL6 production at 10 uM preincubated for 3 hrs before LPS challenge measured after 21 hrs by ELISA relative to control", "format": "functional", "procedure,_shortened": "as §1"}},
  "note": "The source made the active and inactive calls. The rule behind the calls is not given here.",
  "data": [
    {"compound": "COc1cc(/C=C2\\CCC/C(=C\\c3ccc(O)c(OC)c3)C2=O)ccc1O", "values": [
      {"measurement": "Activity", "setting": "J774.A1 [1]", "value": "Active"},
      {"measurement": "Activity", "setting": "J774.A1 [2]", "value": "Active"}
    ]},
    {"compound": "COc1cc(/C=C2\\CC/C(=C\\c3ccc(O)c(OC)c3)C2=O)ccc1O", "values": [
      {"measurement": "Activity", "setting": "J774.A1 [1]", "value": "Active"},
      {"measurement": "Activity", "setting": "J774.A1 [2]", "value": "Active"}
    ]},
    {"compound": "COc1cc(/C=C/C(=O)/C=C/c2ccc(O)c(OC)c2)ccc1O", "values": [
      {"measurement": "Activity", "setting": "J774.A1 [1]", "value": "Active"},
      {"measurement": "Activity", "setting": "J774.A1 [2]", "value": "Active"}
    ]},
    {"compound": "O=C1/C(=C/c2ccc(O)cc2)CCC/C1=C\\c1ccc(O)cc1", "values": [
      {"measurement": "Activity", "setting": "J774.A1 [1]", "value": "Active"},
      {"measurement": "Activity", "setting": "J774.A1 [2]", "value": "Active"}
    ]},
    {"compound": "O=C(/C=C/c1ccc(O)cc1)/C=C/c1ccc(O)cc1", "values": [
      {"measurement": "Activity", "setting": "J774.A1 [3]", "value": "Active"},
      {"measurement": "Activity", "setting": "J774.A1 [4]", "value": "Active"}
    ]},
    {"compound": "O=C1/C(=C/c2ccc(F)cc2)CCC/C1=C\\c1ccc(F)cc1", "values": [
      {"measurement": "inhibition at 10 µM", "setting": "J774.A1 [5]", "value": 65.3, "unit": "%"},
      {"measurement": "inhibition at 10 µM", "setting": "J774.A1 [6]", "value": 54.8, "unit": "%"}
    ]}
  ]
}
